Test results taken from ChEMBL document CHEMBL2375318, “Design, synthesis and antimicrobial activity of novel benzothiazole analogs” (Eur J Med Chem, 2013).
In brackets after ≈: the same amount, converted by molar mass.

Key:
[1] = tested on: Aspergillus fumigatus; assay: Antimicrobial activity against Aspergillus fumigatus clinical isolate after 18 to 24 hrs by micro-dilution method; format: functional
How it was run: (§1)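 Broth micro-dilution MIC, fungi. Fresh broth cultures were made in normal saline. Compounds were serially diluted in microtiter plates across 8 concentrations, 100 down to 0.78. Standardized inoculum was 1–2 × 10^7 cfu/ml. Medium was Sabouraud dextrose pH 7.3 ± 0.2. Plates were incubated aerobically at 37 °C for 18–24 h. MIC is the lowest concentration with no visible growth or turbidity versus control. Fluconazole was the reference.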

[2] = tested on: Aspergillus niger; assay: Antimicrobial activity against Aspergillus niger clinical isolate after 18 to 24 hrs by micro-dilution method; format: functional; how it was run: as §1
[3] = tested on: Cryptococcus neoformans; assay: Antifungal activity against Cryptococcus neoformans clinical isolate after 18 to 24 hrs by micro-dilution method; format: functional; how it was run: as §1
[4] = tested on: Pichia kudriavzevii; assay: Antifungal activity against Candida krusei ATCC 6258 after 18 to 24 hrs by micro-dilution method; format: functional; how it was run: as §1
[5] = tested on: Candida albicans; assay: Antifungal activity against Candida albicans ATCC 90028 after 18 to 24 hrs by micro-dilution metho; format: functional; how it was run: as §1
[6] = tested on: Candida albicans; assay: Antifungal activity against Candida albicans clinical isolate after 18 to 24 hrs by micro-dilution method; format: functional; how it was run: as §1
[7] = tested on: Candida tropicalis; assay: Antifungal activity against Candida tropicalis ATCC 750 after 18 to 24 hrs by micro-dilution method; format: functional; how it was run: as §1
[8] = tested on: Shigella boydii; assay: Antimicrobial activity against Shigella boydii clinical isolate after 18 to 24 hrs by micro-dilution method; format: functional
[9] = Cytotoxicity against human RBC assessed as hemolytic activity at 100 uM after 1 hr by spectophotometry; format: cell-based, Erythrocyte; conditions: red blood cells (RBC), read-out: Activity
How it was run: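 Hemolysis, fresh human blood. RBCs were washed three times in PBS (spun 3000 rpm, 7 min, room temperature) and adjusted to 5×10^8 cells/ml. Cell suspension was added to buffer holding 100 μM compound in 1% v/v DMSO/PBS. Controls were 1% DMSO/PBS and sterile water. Samples were shaken at 37 °C for 1 h, spun at 1300 rpm for 5 min, and supernatant absorbance read at 540 nm.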

[10] = tested on: Pseudomonas aeruginosa; assay: Antimicrobial activity against Pseudomonas aeruginosa ATCC 27893 after 18 to 24 hrs by micro-dilution method; format: functional
[11] = tested on: Klebsiella pneumoniae; assay: Antimicrobial activity against Klebsiella pneumoniae clinical isolate after 18 to 24 hrs by micro-dilution method; format: functional
[12] = tested on: Escherichia coli; assay: Antimicrobial activity against Escherichia coli ATCC 35218 after 18 to 24 hrs by micro-dilution method; format: functional
[13] = tested on: Salmonella typhi; assay: Antimicrobial activity against Salmonella typhi MTCC 3216 after 18 to 24 hrs by micro-dilution method; format: functional, Salmonella enterica subsp. enterica serovar Typhi; conditions: Salmonella enterica
How it was run: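 Broth microdilution with twofold serial dilutions from 100 down to 0.78, eight concentrations. Fresh cultures were made up in normal saline, and 0.1 ml of standardized inoculum (1–2 × 10^7 cfu/ml) was added per well. Plates were incubated aerobically at 37 °C for 18–24 h on Mueller-Hinton agar/Luria broth. MIC was the lowest concentration with no visible turbidity compared with the control.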

[14] = tested on: Enterococcus faecalis; assay: Antimicrobial activity against Enterococcus faecalis clinical isolate after 18 to 24 hrs by micro-dilution method; format: functional
[15] = tested on: Staphylococcus aureus; assay: Antimicrobial activity against Staphylococcus aureus ATCC 25323 after 18 to 24 hrs by micro-dilution method; format: functional

SMILES | MIC [1] | MIC [2] | MIC [3] | MIC [4] | MIC [5] | MIC [6] | MIC [7] | MIC [8] | hemolysis at 1 h, 100 µM [9] | MIC [10] | MIC [11] | MIC [12] | MIC [13] | MIC [14] | MIC [15]
O=[N+]([O-])c1ccc(-n2cc(CN(Cc3cn(-c4ccc([N+](=O)[O-])cc4)nn3)c3nc4ccccc4s3)nn2)cc1 | > 100 µg/mL | > 100 µg/mL | > 100 µg/mL | > 100 µg/mL | > 100 µg/mL | > 100 µg/mL | > 100 µg/mL | > 100 µg/mL | 27.9% | > 100 µg/mL | > 100 µg/mL | > 100 µg/mL | > 100 µg/mL | > 100 µg/mL | > 100 µg/mL
CCCCCc1ccc(-n2cc(CN(Cc3cn(-c4ccc(CCCCC)cc4)nn3)c3nc4ccccc4s3)nn2)cc1 | > 100 µg/mL | > 100 µg/mL | > 100 µg/mL | > 100 µg/mL | > 100 µg/mL | > 100 µg/mL | 12.5 µg/mL (≈ 20.7 µM) | > 100 µg/mL | 3.28% | > 100 µg/mL | > 100 µg/mL | > 100 µg/mL | > 100 µg/mL | > 100 µg/mL | > 100 µg/mL
FC(F)(F)Oc1ccc(-n2cc(CN(Cc3cn(-c4ccc(OC(F)(F)F)cc4)nn3)c3nc4ccccc4s3)nn2)cc1 | 25 µg/mL (≈ 39.5 µM) | 12.5 µg/mL (≈ 19.8 µM) | 3.12 µg/mL (≈ 4.93 µM) | 12.5 µg/mL (≈ 19.8 µM) | 3.12 µg/mL (≈ 4.93 µM) | 12.5 µg/mL (≈ 19.8 µM) | 12.5 µg/mL (≈ 19.8 µM) | 100 µg/mL (≈ 158 µM) | 9.12% | 25 µg/mL (≈ 39.5 µM) | 12.5 µg/mL (≈ 19.8 µM) | 25 µg/mL (≈ 39.5 µM) | > 100 µg/mL | 12.5 µg/mL (≈ 19.8 µM) | 12.5 µg/mL (≈ 19.8 µM)
Brc1ccc(-n2cc(CN(Cc3cn(-c4ccc(Br)cc4)nn3)c3nc4ccccc4s3)nn2)cc1 | 3.12 µg/mL (≈ 5.01 µM) | 3.12 µg/mL (≈ 5.01 µM) | 1.56 µg/mL (≈ 2.51 µM) | 6.25 µg/mL (≈ 10 µM) | 6.25 µg/mL (≈ 10 µM) | 12.5 µg/mL (≈ 20.1 µM) | 6.25 µg/mL (≈ 10 µM) | > 100 µg/mL | 12.4% | > 100 µg/mL | > 100 µg/mL | > 100 µg/mL | > 100 µg/mL | > 100 µg/mL | > 100 µg/mL
OC(Cn1cncn1)(Cn1cncn1)c1ccc(F)cc1F [FLUCONAZOLE] | 1.56 µg/mL (≈ 5.09 µM) | 1.56 µg/mL (≈ 5.09 µM) | 0.78 µg/mL (≈ 2.55 µM) | 1.56 µg/mL (≈ 5.09 µM) | 1.56 µg/mL (≈ 5.09 µM) | 3.12 µg/mL (≈ 10.2 µM) | 1.56 µg/mL (≈ 5.09 µM) | – | – | – | – | – | – | – | –
COc1cccc(-n2cc(CN(Cc3cn(-c4cccc(OC)c4)nn3)c3nc4ccccc4s3)nn2)c1 | 3.12 µg/mL (≈ 5.95 µM) | 3.12 µg/mL (≈ 5.95 µM) | 1.56 µg/mL (≈ 2.97 µM) | 6.25 µg/mL (≈ 11.9 µM) | 6.25 µg/mL (≈ 11.9 µM) | 25 µg/mL (≈ 47.7 µM) | 12.5 µg/mL (≈ 23.8 µM) | > 100 µg/mL | 7.54% | > 100 µg/mL | > 100 µg/mL | 50 µg/mL (≈ 95.3 µM) | > 100 µg/mL | > 100 µg/mL | 100 µg/mL (≈ 191 µM)
Fc1cccc(-n2cc(CN(Cc3cn(-c4cccc(F)c4)nn3)c3nc4ccccc4s3)nn2)c1 | > 100 µg/mL | > 100 µg/mL | > 100 µg/mL | > 100 µg/mL | > 100 µg/mL | > 100 µg/mL | > 100 µg/mL | > 100 µg/mL | 29.8% | > 100 µg/mL | > 100 µg/mL | > 100 µg/mL | > 100 µg/mL | > 100 µg/mL | > 100 µg/mL
Fc1ccccc1-n1cc(CN(Cc2cn(-c3ccccc3F)nn2)c2nc3ccccc3s2)nn1 | > 100 µg/mL | > 100 µg/mL | > 100 µg/mL | > 100 µg/mL | > 100 µg/mL | > 100 µg/mL | > 100 µg/mL | > 100 µg/mL | 26.5% | > 100 µg/mL | > 100 µg/mL | > 100 µg/mL | > 100 µg/mL | > 100 µg/mL | > 100 µg/mL
O=C(O)c1cn(C2CC2)c2cc(N3CCNCC3)c(F)cc2c1=O [CIPROFLOXACIN] | – | – | – | – | – | – | – | – | – | 3.12 µg/mL (≈ 9.42 µM) | – | – | – | – | –
Fc1ccc(-n2cc(CN(Cc3cn(-c4ccc(F)c(Cl)c4)nn3)c3nc4ccccc4s3)nn2)cc1Cl | 25 µg/mL (≈ 43.9 µM) | 6.25 µg/mL (≈ 11 µM) | 1.56 µg/mL (≈ 2.74 µM) | 3.12 µg/mL (≈ 5.48 µM) | 6.25 µg/mL (≈ 11 µM) | 25 µg/mL (≈ 43.9 µM) | 12.5 µg/mL (≈ 22 µM) | 100 µg/mL (≈ 176 µM) | 5.32% | 3.12 µg/mL (≈ 5.48 µM) | 50 µg/mL (≈ 87.8 µM) | 25 µg/mL (≈ 43.9 µM) | 6.25 µg/mL (≈ 11 µM) | 3.12 µg/mL (≈ 5.48 µM) | 6.25 µg/mL (≈ 11 µM)
c1ccc2c(-n3cc(CN(Cc4cn(-c5cccc6ccccc56)nn4)c4nc5ccccc5s4)nn3)cccc2c1 | > 100 µg/mL | > 100 µg/mL | > 100 µg/mL | > 100 µg/mL | > 100 µg/mL | > 100 µg/mL | > 100 µg/mL | > 100 µg/mL | 34% | > 100 µg/mL | > 100 µg/mL | > 100 µg/mL | > 100 µg/mL | > 100 µg/mL | > 100 µg/mL
COc1cc(-n2cc(CN(Cc3cn(-c4cc(OC)c(OC)c(OC)c4)nn3)c3nc4ccccc4s3)nn2)cc(OC)c1OC | > 100 µg/mL | > 100 µg/mL | > 100 µg/mL | 6.25 µg/mL (≈ 9.69 µM) | > 100 µg/mL | > 100 µg/mL | > 100 µg/mL | > 100 µg/mL | 36.6% | > 100 µg/mL | > 100 µg/mL | > 100 µg/mL | > 100 µg/mL | > 100 µg/mL | > 100 µg/mL
Cc1ccc(-n2cc(CN(Cc3cn(-c4ccc(C)c(C)c4)nn3)c3nc4ccccc4s3)nn2)cc1C | > 100 µg/mL | > 100 µg/mL | > 100 µg/mL | > 100 µg/mL | > 100 µg/mL | > 100 µg/mL | > 100 µg/mL | > 100 µg/mL | 43% | > 100 µg/mL | > 100 µg/mL | > 100 µg/mL | > 100 µg/mL | > 100 µg/mL | > 100 µg/mL
Cc1cc(C)cc(-n2cc(CN(Cc3cn(-c4cc(C)cc(C)c4)nn3)c3nc4ccccc4s3)nn2)c1 | 12.5 µg/mL (≈ 24 µM) | 12.5 µg/mL (≈ 24 µM) | 3.12 µg/mL (≈ 5.99 µM) | > 100 µg/mL | 3.12 µg/mL (≈ 5.99 µM) | 12.5 µg/mL (≈ 24 µM) | 12.5 µg/mL (≈ 24 µM) | 100 µg/mL (≈ 192 µM) | 7.42% | > 100 µg/mL | > 100 µg/mL | 100 µg/mL (≈ 192 µM) | 100 µg/mL (≈ 192 µM) | > 100 µg/mL | 100 µg/mL (≈ 192 µM)
